Experimental data published in PMC9055537 (RSC Advances, 2020).
Where a SMILES comes first, the peptide text is derived from it. [ ]: non-standard residue; d: D form. Nva = CCC[C@H](N)C(=O)O; Aib = CC(C)(N)C(=O)O

How the values were obtained:
[1] = target: Aβ42 (Homo sapiens, UniProt P05067); assay: Thioflavin-T fluorescence assay, inhibition of Aβ42 aggregation; assay type: biochemical; settings: 24 h, read-out: % inhibition of Aβ42 aggregation (ThT fluorescence), test peptide 10 μM (1:5), Aβ42 2 μM, co-incubated 24 h at 37 °C, λex 440 nm, λem 485 nm, mean of triplicate
[2] = target: preformed Aβ42 fibrils (Homo sapiens, UniProt P05067); assay: Thioflavin-T assay, deformation of preformed Aβ42 fibrils; assay type: biochemical; settings: 24 h, Aβ42 2 μM pre-aggregated 24 h
[3] = system: PC-12 cells; assay: Cytotoxicity studies, MTT assay; assay type: cell-based, rat; settings: highest tested concentration 20 μM, 6 h, MTT OD570, triplicate
Summary of the method: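 PC-12 cells were exposed to the test peptide alone at the stated dose for 6 h, with no Aβ added, and viability was read by MTT assay. Untreated cells were set as 100% (positive control). Samples were run in triplicate in three individual experiments and the readings were averaged (<5% variation).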

Sequence of Aβ42 (P05067 672-713): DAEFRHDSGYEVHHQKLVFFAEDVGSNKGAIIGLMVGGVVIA
Sequence of preformed Aβ42 fibrils (P05067 672-713): as above

Row | Compound | inhibition at 10 µM [1] | other results
1 | CC[C@H](C)[C@H](NC(=O)[C@@H](NC(=O)[C@H](N)C(C)C)C(C)C)C(=O)N[C@@H](C)C(N)=O [12a, D -Val-Val-Ile-Ala-NH2] (H-[dV]VIA-NH2) | 82.1% | 
2 | CC[C@H](C)[C@H](NC(=O)[C@@H](NC(=O)[C@@H](N)Cc1ccccc1)C(C)C)C(=O)N[C@@H](C)C(N)=O [12b, Phe-Val-Ile-Ala-NH2] (H-FVIA-NH2) | 77.6% | 
3 | CC[C@H](C)[C@H](NC(=O)[C@@H](NC(=O)[C@H](N)Cc1ccccc1)C(C)C)C(=O)N[C@@H](C)C(N)=O [12c, D-Phe-Val-Ile-Ala-NH2] (H-[dF]VIA-NH2) |  | % Deformation of preformed Aβ42 fibrils ([2]; test peptide 0.5 μM (1:0.1)): 33.7%; % Deformation of preformed Aβ42 fibrils ([2]; test peptide 1 μM (1:0.5)): 34.9%; % Deformation of preformed Aβ42 fibrils ([2]; test peptide 2 μM (1:1)): 57.5%; cytotoxicity, % viable PC-12 cells [3]: negligible cytotoxicity
4 | CC[C@H](C)[C@H](NC(=O)[C@@H](NC(=O)[C@H]1CCCN1)C(C)C)C(=O)N[C@@H](C)C(N)=O [12d, D -Pro-Val-Ile-Ala-NH2] (H-[dP]VIA-NH2) | 39.8% | 
5 | CCC[C@H](N)C(=O)N[C@H](C(=O)N[C@H](C(=O)N[C@@H](C)C(N)=O)[C@@H](C)CC)C(C)C [12e, Nva-Val-Ile-Ala-NH2] (H-[Nva]VIA-NH2) | 70.3% | 
6 | CC[C@H](C)[C@H](NC(=O)[C@H](NC(=O)[C@@H](N)C(C)C)C(C)C)C(=O)N[C@@H](C)C(N)=O [13a, Val-D-Val-Ile-Ala-NH2] (H-V[dV]IA-NH2) | 15.7% | 
7 | CC[C@@H](C)[C@@H](NC(=O)[C@@H](N)C(C)C)C(=O)N[C@H](C(=O)N[C@@H](C)C(N)=O)[C@@H](C)CC [13b, Val-D-Ile-Ile-Ala-NH2] (H-V[dI]IA-NH2) | 49.4% | 
8 | CC[C@H](C)[C@H](NC(=O)C(C)(C)NC(=O)[C@@H](N)C(C)C)C(=O)N[C@@H](C)C(N)=O [13d, Val-Aib-Ile-Ala-NH2] (H-V[Aib]IA-NH2) | 45.3% | 
9 | CC[C@@H](C)[C@@H](NC(=O)[C@@H](NC(=O)[C@@H](N)C(C)C)C(C)C)C(=O)N[C@@H](C)C(N)=O [14a, Val-Val-D-Ile-Ala-NH2] (H-VV[dI]A-NH2) | 21.8% | 
10 | CC(C)C[C@H](NC(=O)[C@@H](NC(=O)[C@@H](N)C(C)C)C(C)C)C(=O)N[C@@H](C)C(N)=O [14b, Val-Val-Leu-Ala-NH2] (H-VVLA-NH2) | 0% | 
11 | CC[C@H](C)[C@H](NC(=O)[C@@H](NC(=O)[C@@H](N)C(C)C)C(C)C)C(=O)N[C@H](C)C(N)=O [15a, Val-Val-Ile-D-Ala-NH2] (H-VVI[dA]-NH2) | 23.2% | 
12 | CC[C@H](C)[C@H](NC(=O)[C@@H](NC(=O)[C@@H](N)C(C)C)C(C)C)C(=O)NC(C)(C)C(N)=O [15b, Val-Val-Ile-Aib-NH2] (H-VVI[Aib]-NH2) | 35.1% | 
13 | CC[C@H](C)[C@H](NC(=O)[C@@H](NC(=O)[C@@H](N)C(C)C)C(C)C)C(=O)N[C@H](C(N)=O)C(C)C [15d, Val-Val-Ile-Val-NH2] (H-VVIV-NH2) | 11% | 
14 | CC[C@H](C)[C@H](NC(=O)[C@@H](NC(=O)[C@@H](N)C(C)C)C(C)C)C(=O)N[C@@H](CC(C)C)C(N)=O [15e, Val-Val-Ile-Leu-NH2] (H-VVIL-NH2) | 31.2% | 
15 | CC[C@H](C)[C@H](NC(=O)[C@@H]1CCCN1C(=O)[C@@H]1CCCN1)C(=O)N[C@@H](C)C(N)=O [16a, Pro-Pro-Ile-Ala-NH2] (H-PPIA-NH2) | 14.2% | 
